In general, viability refers to a read-out of living cells in per cent, often relative to untreated cells. As a reminder, the inhibition is the change of the read-out against control, counted positive when it falls.

In PubChem BioAssay one finds viability, differential viability (reversal) and inhibition data, which are given here for 18 molecules.

Assay [1] is described as follows: reduced viability of SK-BR-3 breast cancer cells – cell-based, 24 h, human, pilot screen (AID 572;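 active means viability at or below 10% of carrier control in both of two separate runs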;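 further: compound exposure lasted between 18 and 24 h rather than exactly 24 h; 100% = carrier-treated control wells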). The following applies: SK-BR-3 viability, CellTiter-Glo luminescence, at 10 µM, stronger effect = lower value. (In ATP-based viability assays light output follows the ATP content of the culture.)
A short description of assay [2]: HUVEC growth inhibition – cell-based, human, primary screen (AID 575;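 active means viability at or below 30% in both replicate assays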;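 further: 100% = median of untreated cell wells with 0.1% DMSO on each plate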). As to conditions: HUVEC proliferation, CellTiter-Glo luminescence, 72 h; at 10 µM; stronger effect = lower value. Summed up:
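Test system: primary human umbilical vein endothelial cells. Quantity: 1250 cells/well. Compound: single 10 µM dose, 0.1% DMSO, from 5x medium stock. Timing: 72 h treatment at 37 °C. Detection: ATP-based CellTiter-Glo luminescent read. Benchmarks: vehicle and MePR control wells. Format: 384-well plates coated with collagen.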

Assay [3] in a line: H69AR cell proliferation blockers – human, duplicate replicates, primary screen (AID 580;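 active means viability at or under a set limit in both replicates, limit being median viability minus 3 SD, cut at about 48% in these data, passing the limit was not always enough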;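 further: 100% = mean luminescence of untreated wells and 0% = no signal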). As to conditions: H69AR lung tumor cells viability, ATP luminescence, 72 h; at 10 µM; stronger effect = lower value.
A short description of assay [4]: MRP1 drug-resistance reversers in H69AR cells – cell-based, doxorubicin co-treatment, pilot screen (AID 601;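 active means viability loss from added drug above about 55%, and viability with drug at most 40%, in both replicates, limit read from the data, passing the limit was not always enough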). The following applies: CellTiter-Glo, 72 h, at 10 µM; for differential viability (reversal): stronger effect = higher value.
Assay [5] is described as follows: yeast transport mutant growth inhibition pilot in 384-well plates, post-Golgi transport modulator project (AID 636; in the data active means inhibition above about 31%). The following applies: absorbance 615 nm, about 18 h, stronger effect = higher value.
A short description of assay [6]: growth suppression of yeast trafficking mutant, preliminary HTS, modulators of trafficking downstream of Golgi apparatus project, 1536-format plate, OD 615 nm (AID 637). The following applies: yeast transport mutant growth, absorbance 615 nm, 18 h; stronger effect = higher value.
Where [7] appears, read: H69AR cells + 2 uM doxorubicin, measured here: viability with 2 uM doxorubicin, stronger effect = lower value.
Setting [8] is: H69AR cells, compound alone cytotoxicity.

The structures appear in SMILES notation. Active and inactive are the calls of the source. Unless noted, no stated cut-off is given here; in the data, active means inhibition above about 30%; inactive means the rest.

Turning to `Cc1cnc(C(=O)NCCc2ccc(S(=O)(=O)NC(=O)NC3CCCCC3)cc2)cn1`, the viability is 94% (inactive) in assay [1]; 94.9% (inactive) in assay [2]; 89.3% (inactive) in assay [3]; 106% in assay [4] (setting [7]); 89.3% in assay [4] (setting [8]). Further, the differential viability (reversal) in assay [4] (H69AR cells + 2 uM doxorubicin) is -16.6% (inactive). Besides, the values for the inhibition in assay [5] and in assay [6] were 1.04% (inactive) and 2% (inactive), respectively.

On to `O=C(Cn1[nH]c(=O)c2ccccc2c1=O)OCC(=O)N1CCCc2ccccc21`, for which the viability in assay [1] is 90% (inactive); in assay [2] it was 101% (inactive); in assay [3] it was 102% (inactive); in assay [4] (setting [7]), 88.7%; in assay [4] (setting [8]) it was 102%. In addition, the differential viability (reversal) in assay [4] (H69AR cells + 2 uM doxorubicin) was 13.7% (inactive). Also, the results for the inhibition in assay [5] and in assay [6] were -5.73% (inactive) and -2.55% (inactive), respectively.

For `Cc1nnc(Nc2ccccn2)c2ccccc12`, the viability was 89% (inactive) in assay [1]; 81.1% (inactive) in assay [2]; 87.3% (inactive) in assay [3]; 89.8% in assay [4] (setting [7]); 87.3% in assay [4] (setting [8]). Also, in assay [4] (H69AR cells + 2 uM doxorubicin), the differential viability (reversal) was -2.5% (inactive). In addition, the inhibition in assay [5] is 0.27% (inactive); in assay [6], -4.84% (inactive).

For `O=C(CSc1nnc(-c2ccccn2)n1Cc1ccccc1)N1CCCC1`, the viability is 109% (inactive) in assay [1]; 104% (inactive) in assay [2]; 98.8% (inactive) in assay [3]; 87.9% in assay [4] (setting [7]); 98.8% in assay [4] (setting [8]). The differential viability (reversal) in assay [4] (H69AR cells + 2 uM doxorubicin) is 10.9% (inactive). Also, the inhibition in assay [5] is -8.67% (inactive); in assay [6], -6% (inactive).

Regarding `COc1cc(C(=O)Nc2cc(-c3ccccc3)[nH]n2)cc(OC)c1OC`, the viability in assay [1] is 107% (inactive); in assay [2] it was 68.3% (inactive); in assay [3] it was 26% (active); in assay [4] (setting [7]) it was 71.7%; in assay [4] (setting [8]), 26%. Further, the differential viability (reversal) in assay [4] (H69AR cells + 2 uM doxorubicin) is -45.8% (inactive). Also, the inhibition is -4.27% (inactive) in assay [5] and -1.27% (inactive) in assay [6].

As for `CCOc1cc2[nH]c(=O)n(CCC(=O)NCCc3ccc(OC)c(OC)c3)c(=O)c2cc1OCC`, the viability in assay [1] was 103% (inactive); in assay [2] it was 75.4% (inactive); in assay [3] it was 96.8% (inactive); in assay [4] (setting [7]), 79.7%; in assay [4] (setting [8]), 96.8%. Moreover, the differential viability (reversal) in assay [4] (H69AR cells + 2 uM doxorubicin) is 17.1% (inactive). Further, the inhibition was -3.38% (inactive) in assay [5] and -0.98% (inactive) in assay [6].

For `O=C(O)c1ccc(C2SCC(=O)N2Cc2ccccc2)cc1` (centres undefined), the viability in assay [1] is 95% (inactive); in assay [2], 109% (inactive); in assay [3] it was 96.9% (inactive); in assay [4] (setting [7]), 95.6%; in assay [4] (setting [8]), 96.9%. Further, the differential viability (reversal) in assay [4] (H69AR cells + 2 uM doxorubicin) was 1.26% (inactive). The inhibition in assay [5] was -1.07% (inactive); in assay [6], 0% (inactive).

`COC(=O)c1ccc(-c2ccco2)n1Cc1nc(-c2ccc(OC)c(OC)c2)oc1C`: the viability was 125% (inactive) in assay [1]; 25.9% (active) in assay [2]; 48.8% (active) in assay [3]; 57.2% in assay [4] (setting [7]); 48.8% in assay [4] (setting [8]). In addition, in assay [4] (H69AR cells + 2 uM doxorubicin), the differential viability (reversal) is -8.4% (inactive). For the same molecule, the inhibition in assay [5] is -4.32% (inactive); in assay [6], 4.73% (inactive).

Turning to `COCCCN(Cc1ccccn1)S(=O)(=O)Cc1ccccc1`, the viability is 130% (inactive) in assay [1]; 83.5% (inactive) in assay [2]; 105% (inactive) in assay [3]; 86.7% in assay [4] (setting [7]); 105% in assay [4] (setting [8]). Besides, the differential viability (reversal) in assay [4] (H69AR cells + 2 uM doxorubicin) is 17.9% (inactive). Also, the inhibition is -4.11% (inactive) in assay [5] and -9.68% (inactive) in assay [6].

Consider `CC(=O)OC1CSc2nc3ccccc3n2C1` (centres undefined), for which the viability in assay [1] is 84% (inactive); in assay [2] it was 111% (inactive); in assay [3], 93.4% (inactive); in assay [4] (setting [7]) it was 85.9%; in assay [4] (setting [8]), 93.4%. The differential viability (reversal) in assay [4] (H69AR cells + 2 uM doxorubicin) is 7.46% (inactive). Besides, the inhibition in assay [5] is -8.11% (inactive); in assay [6] it was 3.45% (inactive).

As for `C=CCN=C1SCC(=O)N1S(=O)(=O)c1ccc(C)cc1`, the viability is 88% (inactive) in assay [1]; 89.1% (inactive) in assay [2]; 113% (inactive) in assay [3]; 99.4% in assay [4] (setting [7]); 113% in assay [4] (setting [8]). For the same molecule, in assay [4] (H69AR cells + 2 uM doxorubicin), the differential viability (reversal) was 13.6% (inactive). Also, the inhibition was -4.73% (inactive) in assay [5] and 1.64% (inactive) in assay [6].

On to `CN(C)c1nc(Oc2ccc(N)cc2)nc(N(C)C)n1`, for which the viability in assay [1] was 97% (inactive); in assay [2], 86.2% (inactive); in assay [3] it was 90.1% (inactive); in assay [4] (setting [7]) it was 96.6%; in assay [4] (setting [8]), 90.1%. In addition, the differential viability (reversal) in assay [4] (H69AR cells + 2 uM doxorubicin) is -6.47% (inactive). Also, the inhibition in assay [5] is -7.73% (inactive); in assay [6], -2% (inactive).

In the case of `CCn1c(SCc2cc(=O)[nH]c3ccccc23)nc2c1c(=O)n(C)c(=O)n2C`, the viability in assay [1] is 95% (inactive); in assay [2], 109% (inactive); in assay [3], 92% (inactive); in assay [4] (setting [7]), 95.8%; in assay [4] (setting [8]), 92%. Also, the differential viability (reversal) in assay [4] (H69AR cells + 2 uM doxorubicin) is -3.81% (inactive). Also, the inhibition in assay [5] is 0.68% (inactive); in assay [6], -2.18% (inactive).

Take `CCOC(=O)C1=C(C)NC(C)=C(C(=O)OC)C1c1cccc(Cl)c1Cl` (centres undefined): the viability in assay [1] was 86% (inactive); in assay [2], 11.2% (active); in assay [3] it was 72% (inactive); in assay [4] (setting [7]) it was 67.1%; in assay [4] (setting [8]) it was 72%. Besides, the differential viability (reversal) in assay [4] (H69AR cells + 2 uM doxorubicin) was 4.92% (inactive). In addition, the inhibition in assay [5] is 11.3% (inactive); in assay [6] it was 13.2% (inactive).

Regarding `O=C(CSc1nnc(-c2ccccc2)o1)NC1CCCCC1`, the viability in assay [1] is 75% (inactive); in assay [2], 105% (inactive); in assay [3] it was 98.5% (inactive); in assay [4] (setting [7]), 83.9%; in assay [4] (setting [8]), 98.5%. Also, the differential viability (reversal) in assay [4] (H69AR cells + 2 uM doxorubicin) is 14.7% (inactive). Also, the inhibition was -7.12% (inactive) in assay [5] and 3.55% (inactive) in assay [6].

Turning to `Cc1noc(C)c1CSc1nc2ccccc2s1`, the viability in assay [1] was 82% (inactive); in assay [2], 80.8% (inactive); in assay [3], 67.8% (inactive); in assay [4] (setting [7]), 70.9%; in assay [4] (setting [8]) it was 67.8%. Also, in assay [4] (H69AR cells + 2 uM doxorubicin), the differential viability (reversal) is -3.12% (inactive). Moreover, the results for the inhibition in assay [5] and in assay [6] were -1.43% (inactive) and -4.1% (inactive), respectively.

Turning to `COCCN(CCOC)C(=O)CCn1c(=O)oc2ccccc21`, the viability in assay [1] was 95% (inactive); in assay [2], 105% (inactive); in assay [3] it was 89% (inactive); in assay [4] (setting [7]), 96.5%; in assay [4] (setting [8]) it was 89%. Besides, the differential viability (reversal) in assay [4] (H69AR cells + 2 uM doxorubicin) was -7.45% (inactive). Moreover, the figures for the inhibition in assay [5] and in assay [6] were -3.97% (inactive) and -0.18% (inactive), respectively.

On to `COc1ccc(-c2[nH]nc3c2C(c2ccncc2)C(C#N)=C(N)O3)cc1` (centres undefined), for which the viability in assay [1] was 71% (inactive); in assay [2] it was 122% (inactive); in assay [3], 92.2% (inactive); in assay [4] (setting [7]), 90%; in assay [4] (setting [8]), 92.2%. The differential viability (reversal) in assay [4] (H69AR cells + 2 uM doxorubicin) was 2.15% (inactive). In addition, the inhibition is -5.81% (inactive) in assay [5] and -0.18% (inactive) in assay [6].
